# Laboratory results from ChEMBL document CHEMBL1141224, “Parallel solution-phase and microwave-assisted synthesis of new S-DABO derivatives endowed with subnanomolar anti-HIV-1 activity” (J Med Chem, 2005).
# Calls of active or inactive are those of the source. No cut-off for these calls is given here.
# Columns and labels:
# [1] = test system: Human immunodeficiency virus type 1 reverse transcriptase (Human immunodeficiency virus 1), Q72547 [Y181I]
# [2] = test system: Human immunodeficiency virus 1; assay: Antiviral activity against HIV1 IRLL98 mutant strain infected MT4 cells by MTT method; type: functional, organism-based; details: Human immunodeficiency virus 1, IRLL98, MT4
# Summary of the method: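 MT-4 cells infected with the HIV-1 mutant strain, or mock-infected for cytotoxicity, in the presence of a range of drug concentrations. Viable cells were counted by MTT colorimetric assay on day 5 post-infection. EC50 is the concentration that blocks 50% of HIV-induced cell death. Values are the mean of at least two experiments. IRLL98 carries RT mutations K101Q, Y181C and G190A, plus NRTI mutations.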
# MT4 = assay: Cytotoxicity against MT4 cells by MTT method; type: functional; details: Homo sapiens
# Summary of the method: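 Mock-infected MT-4 cells exposed to graded drug concentrations. Viability assessed by MTT colorimetric method at day 5. CC50 is the concentration causing 50% death of noninfected cells. Mean of at least two experiments.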
# [3] = test system: Human immunodeficiency virus 1; assay: Antiviral activity against wild type HIV1 NL4-3 infected MT4 cells by MTT method; type: functional, organism-based; details: Human immunodeficiency virus 1, NL4-3, MT4
# Summary of the method: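 MT-4 lymphoid cells infected with HIV-1 NL4-3 in the presence of graded drug concentrations. Viable cells counted by MTT colorimetric assay at day 5 post-infection. EC50 is the concentration protecting 50% of cells from HIV-induced death. Mean of at least two experiments.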
# [4] = test system: Human immunodeficiency virus 1; assay: Antiviral activity against HIV1 K103N mutant strain infected MT4 cells by MTT method; type: functional, organism-based; details: Human immunodeficiency virus 1, K103N
# [5] = biological target: Human immunodeficiency virus type 1 reverse transcriptase (Human immunodeficiency virus 1) (UniProt Q72547)
# [6] = test system: Human immunodeficiency virus 1; assay: Antiviral activity against HIV1 Y188L mutant strain infected MT4 cells by MTT method; type: functional, organism-based; details: for EC50: Human immunodeficiency virus 1, Y188L, MT4
# [7] = test system: Human immunodeficiency virus type 1 reverse transcriptase (Human immunodeficiency virus 1), Q72547 [K103N]
# [8] = test system: Human immunodeficiency virus type 1 reverse transcriptase (Human immunodeficiency virus 1), Q72547 [Y181I]; assay: Inhibition of Y181I mutant HIV1 reverse transcriptase by [3H]dTTP poly(rA)/oligo(dT) incorporation at 400 uM
# Summary of the method: (§1)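 RNA-dependent DNA polymerase assay of recombinant RT at 5–10 nM. Template: poly(rA)/oligo(dT) (0.3 μM 3'-OH ends) with 10 μM [3H]-dTTP. Run 10 min at 37 °C with increasing inhibitor. TCA-precipitated product was counted on GF/C filters. Highest concentration tested was 400 μM.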
# [9] = test system: Human immunodeficiency virus type 1 reverse transcriptase (Human immunodeficiency virus 1), Q72547 [K103N]; assay: Inhibition of K103N mutant HIV1 reverse transcriptase by [3H]dTTP poly(rA)/oligo(dT) incorporation at 400 uM
# Summary of the method: as §1
# [10] = biological target: Human immunodeficiency virus type 1 reverse transcriptase (Human immunodeficiency virus 1) (UniProt Q72547); assay: Inhibition of wild type HIV1 reverse transcriptase by [3H]dTTP poly(rA)/oligo(dT) incorporation at 400 uM
# Summary of the method: as §1
# [11] = test system: Human immunodeficiency virus 1; assay: Antiviral activity against HIV1 IRLL98 mutant strain infected MT4 cells by MTT method at 11 uM; type: functional; details: Human immunodeficiency virus 1, IRLL98, MT4
# Summary of the method: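 MT-4 cells infected with the mutant HIV-1 strain and treated with compound. Viable cells were measured by MTT colorimetric assay on day 5 post-infection. The value is the percent inhibition of HIV-induced cell death at the stated micromolar concentration. Values are the mean of at least two experiments.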
SMILES,ID50 [1] [µM],EC50 [2] [µM],CC50 (MT4) [µM],EC50 [3] [nM],EC50 [4] [µM],ID50 [5] [µM],EC50 [6] [µM],ID50 [7] [µM],ID50 [8],ID50 [9],ID50 [10],inhibition at 11 µM [11] [%],Inhibition [6] [%]
COc1ccc(CCSc2nc(Cc3c(Cl)cccc3Cl)c(C)c(=O)[nH]2)cc1,1.5,0.00022,> 57,< 0.14,0.87,0.026,6.9,3.2,,,,,
Cc1c(O)nc(SCc2cccc(Cl)c2)nc1Cc1c(Cl)cccc1Cl,400,4.8,> 59,310,> 59,2.3,> 59,400,,,,,
Cc1c(O)nc(SCc2ccccc2)nc1Cc1c(Cl)cccc1Cl,,> 64,> 64,830,> 64,2.5,> 64,350,inactive,,,,
Cc1c(O)nc(S(=O)(=O)Cc2ccc([N+](=O)[O-])cc2)nc1Cc1c(Cl)cccc1Cl,,> 53,> 53,> 53000,> 53,,> 53,,inactive,inactive,inactive,,
CCCCOc1ccc(CSc2nc(O)c(C)c(Cc3c(Cl)cccc3Cl)n2)cc1,,,3.1,> 3100,> 3.1,2.8,> 3.1,,inactive,inactive,,34,
Cc1c(O)nc(SCc2cccc(F)c2)nc1Cc1c(Cl)cccc1Cl,,2.2,> 61,150,> 61,2,> 61,35,inactive,,,,
Cc1ccnc2c1NC(=O)c1cccnc1N2C1CC1 [NEVIRAPINE],20,> 7.5,> 7.5,52,3.9,,> 7.5,8,,,,,
COc1ccc(CS(=O)(=O)c2nc(O)c(C)c(Cc3c(Cl)cccc3Cl)n2)cc1,27,> 2.8,2.8,> 2800,> 2.8,0.006,> 2.8,10,,,,,
COc1ccc(CSc2nc(O)c(C)c(Cc3c(F)cccc3F)n2)cc1,,0.69,> 64,26,0.69,0.007,10,3.5,inactive,,,,
Cc1c(Cc2c(F)cccc2F)nc(SCc2ccc([N+](=O)[O-])cc2)[nH]c1=O,,> 62,> 62,74,> 62,,> 62,,inactive,inactive,inactive,,
Cc1c(O)nc(S(=O)(=O)Cc2ccc(Br)cc2)nc1Cc1c(Cl)cccc1Cl,,> 50,> 50,> 50000,> 50,,> 50,,inactive,inactive,inactive,,
COc1cc(CSc2nc(O)c(C)c(Cc3c(F)cccc3F)n2)cc(OC)c1,,> 60,> 60,18000,> 60,,> 60,,inactive,inactive,inactive,,
COc1ccc(CSc2nc(O)c(C)c(Cc3ccc(F)cc3)n2)cc1,,> 8.9,8.9,> 8900,> 8.9,,> 8.9,,inactive,inactive,inactive,,
Cc1c(O)nc(SCc2ccc(Br)cc2)nc1Cc1c(Cl)cccc1Cl,,> 53,13,790,> 53,0.39,> 53,9,inactive,,,,
Cc1c(O)nc(SCc2ccc([N+](=O)[O-])cc2)nc1Cc1ccc(F)cc1,,> 65,> 65,> 65000,> 65,,> 65,,inactive,inactive,inactive,,
Cc1c(O)nc(SCc2ccc(O)cc2)nc1Cc1c(Cl)cccc1Cl,,> 41,41,> 41000,> 41,,> 41,,inactive,inactive,inactive,,
COc1ccc(CCCSc2nc(O)c(C)c(Cc3c(Cl)cccc3Cl)n2)cc1,0.3,0.11,1,0.44,> 1,0.037,> 1,0.5,,,,,
Cc1c(O)nc(SCc2ccc([N+](=O)[O-])cc2)nc1Cc1c(Cl)cccc1Cl,0.22,3.3,> 58,790,11,0.009,,0.12,,,,,31
COc1ccc(CSc2nc(Cc3c(Cl)cccc3Cl)c(C)c(=O)[nH]2)cc1,150,0.047,32,7,4.7,0.004,> 32,102,,,,,
Cc1c(O)nc(SCc2ccc3c(c2)C(=O)c2ccccc2C3=O)nc1Cc1c(Cl)cccc1Cl,,> 48,> 48,13000,> 48,3.5,> 48,,inactive,inactive,,,
Cc1c(O)nc(SCc2ccc(C#N)cc2)nc1Cc1c(F)cccc1F,,> 65,> 65,52,> 65,0.76,> 65,,inactive,inactive,,,
